In ChEMBL document CHEMBL1147561, “Application of the four-component Ugi condensation for the preparation of sulfated glycoconjugate libraries” (Bioorg Med Chem Lett, 2004) one finds Kd data, which are given here for 12 compounds.

Each structure is given as a SMILES string. pKd: −log10 of the molar value.

Experiment [1] addresses T1, Fibroblast growth factor 2 (Homo sapiens, UniProt P09038). Briefly: Binding affinity for human fibroblast growth factor 2 in surface plasmon resonance (SPR) assay. A digest of the protocol:
(§1)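 SPR solution affinity format: growth factor pre-equilibrated with ligand in solution, mixture passed over a heparin-immobilized sensor chip. Free (unbound) growth factor binding to heparin raises the SPR response and gives its concentration. Kd calculated from the decline in free growth factor concentration versus ligand concentration. Values are mean and SD of at least two independent measurements.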
On the technique in general: Surface plasmon resonance follows binding to a sensor surface in real time, without labels.

Experiment [2] addresses Fibroblast growth factor 1 (Homo sapiens, UniProt P05230). Briefly: Binding affinity for human fibroblast growth factor 1 in surface plasmon resonance (SPR) assay. Summed up: as §1
Experiment [3] deals with T1, Fibroblast growth factor 2. Briefly: Binding affinity for human fibroblast growth factor 2 in surface plasmon resonance (SPR) assay (No binding). A digest of the protocol: as §1

The pKd is the Kd on a negative log10 scale, so that one unit is a factor of ten. The low end stands for a large Kd, the high end for a small Kd.

Fibroblast growth factor 1, sequence (P05230 whole entry): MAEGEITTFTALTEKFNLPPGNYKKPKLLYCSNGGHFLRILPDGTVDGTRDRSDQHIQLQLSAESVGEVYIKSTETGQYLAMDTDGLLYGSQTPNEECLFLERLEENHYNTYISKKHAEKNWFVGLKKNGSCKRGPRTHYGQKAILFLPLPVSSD
T1 sequence (P09038 143-288 limits assumed): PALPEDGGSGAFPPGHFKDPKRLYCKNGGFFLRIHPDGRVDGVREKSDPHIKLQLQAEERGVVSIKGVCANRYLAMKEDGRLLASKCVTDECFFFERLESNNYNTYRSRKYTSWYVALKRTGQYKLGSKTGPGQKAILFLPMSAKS

Regarding `O=C(CN(CCOS(=O)(=O)O)C(=O)C1OC(OS(=O)(=O)O)C(OS(=O)(=O)O)C(OS(=O)(=O)O)C1OS(=O)(=O)O)NC1CCCCC1` (centres undefined), the pKd in experiment [1] is < 3.10; in experiment [2] it was 2.63.
In the case of `O=C(NC1CCCCC1)C(c1ccccc1)N(Cc1ccccc1)C(=O)C1OC(OS(=O)(=O)O)C(OS(=O)(=O)O)C(OS(=O)(=O)O)C1OS(=O)(=O)O` (centres undefined), the figures for the negative logarithm of the Kd (pKd) in experiment [2] and in experiment [3] were 4.20 and < 3.10, respectively.
For `O=C(CN(Cc1ccccc1)C(=O)C1OC(OS(=O)(=O)O)C(OS(=O)(=O)O)C(OS(=O)(=O)O)C1OS(=O)(=O)O)NC1CCCCC1` (centres undefined), the values for the negative-log Kd (pKd) in experiment [1] and in experiment [2] were 3.60 and 3.91, respectively.
For `CO[C@H]1O[C@@H](COCC(=O)N(CC(=O)NC2CCCCC2)[C@H]2CC[C@H](N(CC(=O)NC3CCCCC3)C(=O)COC[C@@H]3O[C@H](OC)[C@H](OS(=O)(=O)O)[C@@H](OS(=O)(=O)O)[C@@H]3OS(=O)(=O)O)CC2)[C@@H](OS(=O)(=O)O)[C@H](OS(=O)(=O)O)[C@H]1OS(=O)(=O)O` the same measures were 4.55 and 4.49.
For `CO[C@H]1O[C@@H](COCC(=O)N(CC(=O)NCCO[C@H]2O[C@@H](COS(=O)(=O)O)[C@@H](OS(=O)(=O)O)[C@H](OS(=O)(=O)O)[C@H]2OS(=O)(=O)O)Cc2ccccc2)[C@@H](OS(=O)(=O)O)[C@H](OS(=O)(=O)O)[C@H]1OS(=O)(=O)O` the same measures were 4.80 and 5.32.
As for `CO[C@H]1O[C@@H](COCC(=O)N(CC(=O)NC2CCCCC2)Cc2ccccc2)[C@@H](OS(=O)(=O)O)[C@H](OS(=O)(=O)O)[C@H]1OS(=O)(=O)O`, the pKd in experiment [1] is 3.70; in experiment [2], 3.59.
For `CO[C@H]1O[C@@H](COCC(=O)N(CCS(=O)(=O)O)CC(=O)NC2CCCCC2)[C@@H](OS(=O)(=O)O)[C@H](OS(=O)(=O)O)[C@H]1OS(=O)(=O)O` the same measures were 3.26 and 3.53.
Regarding `CC(C)(CC(=O)N(CCO[C@H]1O[C@@H](COS(=O)(=O)O)[C@@H](OS(=O)(=O)O)[C@H](OS(=O)(=O)O)[C@H]1OS(=O)(=O)O)CC(=O)NC1CCCCC1)CC(=O)N(CCO[C@H]1O[C@@H](COS(=O)(=O)O)[C@@H](OS(=O)(=O)O)[C@H](OS(=O)(=O)O)[C@H]1OS(=O)(=O)O)CC(=O)NC1CCCCC1`, the negative-log Kd (pKd) in experiment [1] was 4.47; in experiment [2] it was 5.00.
As for `CC(=O)N(CC(=O)NCCO[C@H]1O[C@@H](COS(=O)(=O)O)[C@@H](OS(=O)(=O)O)[C@H](OS(=O)(=O)O)[C@H]1OS(=O)(=O)O)Cc1ccccc1`, the negative-log Kd (pKd) was 3.54 in experiment [1] and 4.46 in experiment [2].
For `O=C(CN(Cc1ccccc1)C(=O)CO[C@@H]1[C@H](OS(=O)(=O)O)O[C@H](COS(=O)(=O)O)[C@H](OS(=O)(=O)O)[C@H]1OS(=O)(=O)O)NCCO[C@H]1O[C@@H](COS(=O)(=O)O)[C@@H](OS(=O)(=O)O)[C@H](OS(=O)(=O)O)[C@H]1OS(=O)(=O)O` the same measures were 4.07 and 5.20.
Turning to `O=C(CN(Cc1ccccc1)C(=O)C1OC(OS(=O)(=O)O)C(OS(=O)(=O)O)C(OS(=O)(=O)O)C1O)NC1CCCCC1` (centres undefined), the negative logarithm of the Kd (pKd) is 2.94 in experiment [1] and 3.23 in experiment [2].
For `O=C(CN(Cc1ccccc1)C(=O)C1OC(OS(=O)(=O)O)C(OS(=O)(=O)O)C(OS(=O)(=O)O)C1OS(=O)(=O)O)NCc1ccccc1` (centres undefined) the same measures were 3.69 and 3.98.
